Source: article PMC5828885 (The Journal of investigative dermatology, 2017)

Columns and labels:
[1] = In vitro assay for HCl salt precipitation in simulated lysosomal conditions; assay type: physicochemical; conditions: for Solubility behaviour in solution A (no chloride): compared with DMSO; for Precipitates by brightfield and Cy5 fluorescence microscopy in solution B: pH 4.5, 100mM chloride
Method in brief: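 Lysosome-mimic buffers: 10mM sodium acetate pH 4.5 with 10mM CTAB (Solution A), plus 100mM NaCl (Solution B). A 7mM DMSO stock was added 1:100 into each buffer and shaken 2.5 h at varying speeds. Absorbance at 285nm was read against a buffer-plus-DMSO baseline; a decrease was taken as precipitation. Precipitate was imaged by brightfield and Cy5 fluorescence microscopy.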

[2] = Quantification of CFZ in tissues of treated mice; assay type: in vivo, mice (Balb/c and C57BL/6); conditions: 10mg/kg/day oral, 3-4 weeks
Method in brief: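 4–5-week-old mice fed the test compound ad libitum in powdered chow; liver, spleen and ears (skin) harvested and rinsed in cold PBS. Tissue homogenized (sonication, or mechanical for ear) in RIPA with protease inhibitors, spun 15000 rpm, 4°C, 5 min. Supernatant extracted with xylenes, then 9M H2SO4 (each triplicate). A540−A750 against a 9M H2SO4 standard curve, normalized to organ weight.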

[3] = tested on: mice; assay: Multi-parameter microscopic imaging of tissue cryosections for CLDIs; assay type: in vivo, mice (Balb/c and C57BL/6); conditions: 10mg/kg/day, 3-4 weeks
Method in brief: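 Mice (4-5 weeks old) received a 10mg/kg/day-equivalent drug diet for 3-4 weeks, then were CO2-euthanized. Liver, spleen and ears were washed in cold PBS, embedded in OCT, frozen at -80°C and cryosectioned at 5 μm. Sections were imaged by brightfield, Cy5 fluorescence and LC-PolScope polarization (dichroism, 623nm-filtered illumination) and compared with untreated tissue.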

[4] = tested on: patients; conditions: leprosy or MDR-TB patients; ref Maia et al., 2013, Tang et al., 2015; cited from earlier work
[5] = tested on: mice; assay type: in vivo, mice (Balb/c and C57BL/6); conditions: 10mg/kg/day, 3-4 weeks; for Skin pigmentation (visual): mice, drug powder feed diet; for Skin pigmentation (OD values, 480nm and 535nm filters): mouse ears, n=3, p<0.01 vs untreated
Method in brief: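 Balb/c and C57BL/6 mice, 4-5 weeks old, fed ad libitum a drug powder diet targeting an oral dose equivalent of 10mg/kg/day for 3-4 weeks; untreated mice as controls. Ears were photographed by phone camera through single-band bandpass filters (480, 535, 623nm), flash/HDR off, no editing filters. Reflectance was quantified by image analysis (drug powder n=7, untreated n=3); one-way ANOVA, Tukey's HSD.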

[6] = ref Baik et al., 2013; cited from earlier work
[7] = LogP and LogD determination, 1-octanol/phosphate buffer partitioning; assay type: physicochemical
Method in brief: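 Shake-flask partitioning in phosphate buffer pH 3/1-octanol 1:1 (v/v) at 25°C, thermostatted water bath, magnetic stirring for 24 h to equilibrate. Compound was introduced in organic solvent at maximum solubility. Both layers were assayed spectrophotometrically at 285nm against a standard curve. The apparent partition coefficient was converted to LogP and LogD (pH 7.4) by published equations.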

[8] = pH 4.5, 10 mM CTAB, 100mM chloride

| CLDIs accumulation in all tissues ([3]; liver, spleen, skin) | LogP ([7]; 1-octanol/phosphate buffer pH 3, 25°C, 24 hours, mean, n=3) | LogD @ pH 7.4 ([7]; pH 7.4, from the apparent partition coefficient, 25°C, mean, n=3) | SMILES | Decrease in absorbance (285nm) in solution B [1, 8] [fold] | Precipitation as hydrochloride salt in solution B [1, 8] | Solubility behaviour in solution A (no chloride) ([1]; pH 4.5, 10 mM CTAB) | Precipitates by brightfield and Cy5 fluorescence microscopy in solution B [1] | Tissue concentration of the drug in skin ([2]; n=3, mean ± SD) [mg/g] | Tissue concentration of the drug in liver ([2]; n=4, mean ± SD) [mg/g] | Tissue concentration of the drug in spleen ([2]; n=4, mean ± SD) [mg/g] | CLDIs in skin sections [3] | CLDIs in liver and spleen ([3]; brightfield, fluorescence, diattenuation) | Patients with skin pigmentation [4] | Skin pigmentation (visual) [5] | Skin pigmentation (OD values, 480nm and 535nm filters) [5] | Concentration found in adipose tissue [6] [mgCFZ/gFat] | logP at 24 h ([7]; 1-octanol/phosphate buffer 1:1 (v/v), pH 3) | logD at 24 h ([7]; 1-octanol/phosphate buffer, pH 7.4) |
| --- | --- | --- | --- | --- | --- | --- | --- | --- | --- | --- | --- | --- | --- | --- | --- | --- | --- | --- |
| – | – | – | CC(C)/N=c1\cc2n(-c3ccc(Cl)cc3)c3ccccc3nc-2cc1Nc1ccc(Cl)cc1 [CFZ, Clofazimine] | 4 | precipitates out as hydrochloride salt | remained soluble | precipitates as a HCl salt form | 0.16 ± 0.04 | 2.37 ± 0.62 | 4.34 ± 0.41 | did not contain CLDIs | CLDIs were observed | more than 94% | visually evident | significantly higher than the untreated group | 0.74 | 7.66 | 5.76 |
| no evidence of CLDIs accumulation | 6.69 ^2 | 5.42 ^3 | OCCN=c1cc2n(-c3ccc(Cl)cc3)c3ccccc3nc-2cc1Nc1ccc(Cl)cc1 [compound 568] | – | remains in solution | remained soluble | no precipitates were observed | – | – | – | – | – | – | visually evident | identical level of pigmentation as CFZ treated mice | – | – | – |
